# Reference: ChEMBL document CHEMBL5329156, “Discovery and development of novel substituted monohydrazides as potent antifungal agents” (RSC Med Chem, 2023)
# Columns and labels:
# Type in all cases: functional
# Candida albicans [1] = experiment: Antifungal activity against itraconazole/fluconazole resistant Candida albicans ATCC 90819 assessed as fungal growth inhibition by double dilution method
# Summary of the method: (§1)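 Broth microdilution after CLSI M27-A3/M38-A2 with minor modifications. A single colony was grown overnight in YPD at 35 °C with shaking at 200 rpm. Cells were mixed 1:1 with compound (final 0.06-31.3 µg/mL, from DMSO stocks) and incubated 48 h at 35 °C.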
# Candida albicans [2] = experiment: Antifungal activity against Candida albicans ATCC 10231 assessed as fungal growth inhibition by double dilution method
# Summary of the method: (§2)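 Broth microdilution after CLSI M27-A3/M38-A2 with minor changes. Single colony grown overnight in YPD at 35 °C, 200 rpm. Compound final range 0.06-31.3 µg/mL; incubated 48 h at 35 °C.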
# Candida albicans [3] = experiment: Antifungal activity against itraconazole/fluconazole susceptible Candida albicans ATCC MYA-2310 assessed as fungal growth inhibition by double dilution method; summary of the method: as §1
# Candida albicans [4] = experiment: Antifungal activity against itraconazole/fluconazole susceptible Candida albicans ATCC MYA-2876 assessed as fungal growth inhibition by double dilution method; summary of the method: as §1
# Nakaseomyces glabratus [5] = experiment: Antifungal activity against Candida glabrata ATCC 22019 assessed as fungal growth inhibition by double dilution method; summary of the method: as §2
# Candida albicans [6] = experiment: Antifungal activity against Candida albicans ATCC 64124 assessed as fungal growth inhibition by double dilution method; summary of the method: as §1
# Nakaseomyces glabratus [7] = experiment: Antifungal activity against Candida glabrata ATCC 2001 assessed as fungal growth inhibition by double dilution method; summary of the method: as §2
# Cryptococcus neoformans = experiment: Antifungal activity against Cryptococcus neoformans ATCC MYA-895 assessed as fungal growth inhibition by double dilution method; summary of the method: as §2
# [Candida] auris [8] = Antifungal activity against Candida auris AR Bank # 0390 assessed as fungal growth inhibition by double dilution method; settings: Candidozyma auris; summary of the method: as §2
# Aspergillus fumigatus [9] = experiment: Antifungal activity against Aspergillus fumigatus NRRL 6113 assessed as fungal growth inhibition by double dilution method
# [Candida] auris [10] = Antifungal activity against Candida auris AR Bank # 0384 assessed as fungal growth inhibition by double dilution method; settings: Candidozyma auris; summary of the method: as §2
# Aspergillus nidulans = experiment: Antifungal activity against Aspergillus nidulans ATCC 38163 assessed as fungal growth inhibition by double dilution method
# Aspergillus terreus = experiment: Antifungal activity against Aspergillus terreus ATCC MYA-3633 assessed as fungal growth inhibition by double dilution method
# Aspergillus flavus = experiment: Antifungal activity against Aspergillus flavus ATCC MYA-3631 assessed as fungal growth inhibition by double dilution method
# Pichia kudriavzevii = experiment: Antifungal activity against Pichia kudriavzevii ATCC 6258 assessed as fungal growth inhibition by double dilution method; summary of the method: as §2
# Aspergillus fumigatus [11] = experiment: Antifungal activity against Aspergillus fumigatus NRRL 163 assessed as fungal growth inhibition by double dilution method
# Candida albicans [12] = experiment: Antifungal activity against itraconazole/fluconazole resistant Candida albicans ATCC MYA-1237 assessed as fungal growth inhibition by double dilution method; summary of the method: as §1
# Candida albicans [13] = experiment: Antifungal activity against itraconazole/fluconazole resistant Candida albicans ATCC MYA-1003 assessed as fungal growth inhibition by double dilution method; summary of the method: as §1
# Aspergillus fumigatus [14] = experiment: Antifungal activity against Aspergillus fumigatus NRRL 5109 assessed as fungal growth inhibition by double dilution method
Structure (SMILES),MIC (Candida albicans [1]) [mg/L],MIC (Candida albicans [2]) [mg/L],MIC (Candida albicans [3]) [mg/L],MIC (Candida albicans [4]) [mg/L],MIC (Nakaseomyces glabratus [5]) [mg/L],MIC (Candida albicans [6]) [mg/L],MIC (Nakaseomyces glabratus [7]) [mg/L],MIC (Cryptococcus neoformans) [mg/L],MIC ([Candida] auris [8]) [mg/L],MIC (Aspergillus fumigatus [9]) [mg/L],MIC ([Candida] auris [10]) [mg/L],MIC (Aspergillus nidulans) [mg/L],MIC (Aspergillus terreus) [mg/L],MIC (Aspergillus flavus) [mg/L],MIC (Pichia kudriavzevii) [mg/L],MIC (Aspergillus fumigatus [11]) [mg/L],MIC (Candida albicans [12]) [mg/L],MIC (Candida albicans [13]) [mg/L],MIC (Aspergillus fumigatus [14]) [mg/L]
O=C(NNc1cccc(F)c1)c1nc(F)ccc1F,3.9,0.98,1.95,1.95,7.8,0.98,15.6,≤ 0.06,1.95,> 31.3,1.95,1.95,3.9,> 31.3,0.49,> 31.3,1.95,0.98,> 31.3
COc1ccc(NNC(=O)c2nc(F)ccc2F)cc1,1.95,1.95,1.95,1.95,7.8,1.95,7.8,0.98,0.98,31.3,3.9,1.95,31.3,> 31.3,0.98,31.3,0.98,0.98,15.6
O=C(NNc1cccc(F)c1)c1ccc(F)cc1F,7.8,0.24,3.9,3.9,3.9,1.95,7.8,1.95,0.24,> 31.3,1.95,3.9,1.95,> 31.3,1.95,> 31.3,0.98,1.95,> 31.3
COc1ccc(NNC(=O)c2ccc(F)cc2F)cc1,1.95,0.98,1.95,1.95,7.8,1.95,3.9,0.98,1.95,> 31.3,1.95,1.95,31.3,> 31.3,0.98,> 31.3,1.95,1.95,> 31.3
O=C(NNc1ccc(F)cc1)c1nc(F)ccc1F,0.98,0.24,0.98,0.98,7.8,0.98,15.6,0.49,0.98,> 31.3,1.95,0.49,1.95,7.8,0.24,31.3,0.98,0.49,15.6
COc1ccc(NNC(=O)c2cccc(F)n2)cc1,1.95,0.24,0.98,0.98,7.8,1.95,0.98,0.24,1.95,15.6,1.95,1.95,15.6,> 31.3,0.49,> 31.3,0.98,0.98,> 31.3
COc1ccc(NNC(=O)c2ncc(F)cc2F)cc1,1.95,1.95,1.95,1.95,7.8,1.95,7.8,1.95,0.98,31.3,3.9,1.95,31.3,> 31.3,0.98,31.3,0.98,0.98,31.3
O=C(NNc1ccc(F)cc1)c1ncc(F)cc1F,1.95,0.98,3.9,1.95,3.9,1.95,15.6,0.49,0.98,> 31.3,1.95,0.49,3.9,7.8,0.49,> 31.3,1.95,0.98,> 31.3
